Reference: the EternaBench riboswitch data

Test system: MS2 coat protein
Assay: apparent Kd, MS2 coat protein; higher = weaker binding; RNA-MaP array; FMN 200 µM where present
Summary of the method: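 Stalled E. coli RNA polymerase transcribed each design on Illumina sequencing-chip clusters. The clusters were titrated with SNAP-549-labelled MS2 coat protein, starting at 0.7 or 1.5 nM and doubling up to 3 µM, first without ligand and then with constant ligand, in 100 mM Tris-HCl pH 7.5, 80 mM KCl, 4 mM MgCl2, BSA, DTT, yeast tRNA and Tween-20. Green signal was normalised to red-channel RNA signal and to the control-cluster median Fmax. The apparent Kd is the median of filtered binding-curve fits made for each cluster.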

[1] = designed as: ON switch for flavin mononucleotide, no ligand
[2] = ligand present: flavin mononucleotide, designed as: ON switch for flavin mononucleotide
[3] = designed as: OFF switch for flavin mononucleotide, no ligand
[4] = ligand present: flavin mononucleotide, designed as: OFF switch for flavin mononucleotide

Sequence | apparent Kd [1] [nM] | apparent Kd [2] [nM] | apparent Kd [3] [nM] | apparent Kd [4] [nM]
AAUUUAAUACAUGAGGAUCACCCAUGUAAUACUUGUAAGAUCAAGGAUAUCAGCUCGUUUAGAGCUGAGAAGGUGAUCACAUGU | 58.2 | 198 | – | –
AAUUUACAGCUAGGAUAUACAUGAGGAUCACCCAUGUAACGAUCGGAUCUUAUGAUCGUAUCCGUGUAGAAGGAGCAAAUAAGA | – | – | 6.46 | 6.39
AAUUUACAUGAGGAUCACCCAUGUCAGGAUAUGGUUUUAUUUUUUUCUUUUUUUGAUUCCAGAAGGGACAGUUA | – | – | 148 | 79.6
AAUUUCAGAUGAGGAUAUUGACAUGAGGAUCACCCAUGUAUUUGGGAAUGUUUACUGAAUUCUUACGAGAAGGUAUACGAACUU | – | – | 296 | 200
AAUUUGGUCGUAGGAUAUCGGAAGCGGUGCGAACGAGAAGGGCGACAUGAGGAUCACCCAUGUAGCCACGAAGGCGAUCCUUGG | – | – | 9.75 | 16.3
ACAAAUGGAGGAUAUACAUGAGGAUCACCCAUGUUUAUCCUACAUAUGUGAUAAUAAUGUAGAAGGCCAUUUGA | – | – | 12.5 | 16.2
ACAAAUGGAGGAUAUACAUGAGGAUCACCCAUGUUUAUCCUACAUAUGUGAUCCUCAUGUAGAAGGCCAUAUGA | – | – | 11 | 10.6
ACAAUAGUAUCACAUGUAUUACAUGAGGAUCACCCAUGUAACUAGGAUAUGUUUUAGAAUUUACAACAGAAGGAGUUAUUAUGU | – | – | 8.48 | 14.1
ACACAUGAGGAUCACCCAUGUAGCUGGCGUCUGUGCCAGCCACAGGAUAUACGGCAACACAAGCCGUAGAAGGGUGAUAAACAC | 85.3 | 36.5 | – | –
ACACGACAUGAGGAUCACCCAUGUGAGGAUAUCGAUCUACACUAUGCCCAUAGUCUCUCGAGAAGGCACACUAA | – | – | 30.6 | 31.7
ACACGGUAUGUAGGAUAUGCAUAGCAUUGCUAUGCAGAAGGACAUGAGGAUCACCCAUGUAUGUAUUCCAUACUAAUCCCGUGU | – | – | 5.49 | 5.58
ACAGCUGAAGGAUAUACUUGGGAAAAAAAAAAAAAAAAAAAACAUGAGGAUCACCCAUGUAGAAGGUCAGCUGA | – | – | 103 | 60
ACAUACAUUCGAGGAUAUCGGUGAACAAAUUAACGAGAAGGCGAUAAAAUUUUUAAUCUUAUGAACAUGAGGAUCACCCAUGUA | 21.3 | 18.5 | – | –
ACAUCACAUGAGGAUCACCCAUGUCAGGAUAUCGACUGAACAGCUUCGGCUGUUCAGUCGAGAAGGGACAAUUA | – | – | 66.5 | 131
ACAUGAGAGAUAGGAUAUCUUGUACCUACAUGUGACAUGAGGAUCACCCAUGUGGUAAGUAUGAGGGAGAAGGGUCAGAUAUGU | 57.9 | 55.9 | – | –
ACAUGAGGAUCACCCAUGUAAUGAAGGGUACUAUACUAAACGUAGGAUAUCGAUGUAAGAUUGUACGAGAAGGACGAUUGCCUU | – | – | – | 38.8
ACAUGAGGAUCACCCAUGUAUACAUAGGAUAUUGGUGAUCAGGCAUGUUUUACAGGAUAUGUCUGCGAGAAGGAUGCACGUUGC | 810 | 452 | – | –
ACAUGAGGAUCACCCAUGUAUACAUAGGAUAUUGGUGAUCAGGGAUGUUUUACAGGAUAUGUCUGCGAGAAGGAUGCAAGAUGU | 398 | 69 | – | –
ACAUGAGGAUCACCCAUGUAUUUGUAGGAUAUACUCUAUUGUUUAUUACUCUAGUUAAUAUGUUUGUAGAAGGACAUUACAUGA | – | – | 7.94 | 10.8
ACAUGAGGAUCACCCAUGUGAGGAUCACCCAUGUUAUAUUUCAGAAGGCUCGUUUGUUUGAGGAGAGAGGAUAUGGAAUAUAGG | – | – | 127 | 84.7
ACAUGAGGAUCACCCAUGUGUACAUAGGAUAUUGAGGAUUAGGGAUAAAGUGAAGAGAUUGCCCACAAGAAGGAUGAAAGUGUU | 9.82 | 8.82 | – | –
ACAUGAGGAUCACCCAUGUGUACAUAGGAUAUUGAUGAUUAUGGUUUAAGAAAAGUAAUUGCCCACAAGAAGGAUGCCUCAUCU | 36.5 | 27.7 | – | –
ACAUGAGGAUCACCCAUGUUAAACGAGGAUAUAUGACUGCACAUGAGGUUCACCCAUGUUCUGCCGUAGAAGGUGUAAAUAAUU | 43.3 | 42.8 | – | –
ACAUGAGGAUCACCCAUGUUAAGCGAGGAUAUUUCACUGCACAUGAGGUUCGCCCAUGUCCUGCGGAAGAAGGUGCGAAUAAUU | 33.4 | 17.1 | – | –
ACAUGAGGAUCACCCAUGUUAUAUGGGAAUUAAUUUAUUUGUAGAAGGAUGUUUUCUUGUUAGUCAUAGGAUAUACUAUUAAAU | – | – | 255 | 158
ACAUGAGGAUCACCCAUGUUUUUCGGGUACUCUUUUUACAGCAAGGAUAUGCAUUAUUUAUGUACGCAGAAGGUGCUUUACGUC | – | – | 77 | 138
ACAUGAUAUGUAGGAUAUCACAACAUGAGUUUUAUUAUUGUUAUUUAUGAUUGAGAAGGACAUUUACAUGAGGAUCACCCAUGU | – | – | 17.8 | 12.3
ACAUGAUAUGUAGGAUAUCACAUUAAUUGAUUAAUAUUUGAAUAUAGGAUUUGAGAAGGACAUUUACAUGAGGAUCACCCAUGU | – | – | 20.1 | 14.4
